“Also recorded” adds a separate entry of the source. Where two headings read alike, the source gives them in different places.

The term IC50 denotes the point on the concentration scale where inhibition reaches its midpoint.

The target in data set [1] is TEAD3-YBD recombinant protein (Homo sapiens, UniProt Q99594). In words: gel-based ABPP in vitro palmitoylation assay, TEAD3. Format: biochemical. As to conditions: for inhibition of TEAD3 palmitoylation: click-based ABPP assay. The gist of the method: (§1)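 Protein incubated with varying test compound concentrations, 37 °C, 2 h; flufenamic acid as positive control. Then 2.5 μmol/L palmitoyl-CoA on ice, click reaction at RT. Quenched in SDS buffer with 30 mmol/L EDTA, 95 °C, 5 min. Read by Western blot with densitometry; biological triplicates, mean ± SD.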
TEAD3-YBD recombinant protein, sequence (Q99594 219-435): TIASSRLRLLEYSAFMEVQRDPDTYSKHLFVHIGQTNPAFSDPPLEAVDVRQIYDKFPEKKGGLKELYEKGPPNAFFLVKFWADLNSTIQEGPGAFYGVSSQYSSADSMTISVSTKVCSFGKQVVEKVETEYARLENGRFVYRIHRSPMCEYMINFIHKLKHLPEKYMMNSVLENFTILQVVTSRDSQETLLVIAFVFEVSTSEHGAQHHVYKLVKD

For data set [2], the target named is T1, TEAD‒YAP interaction (Homo sapiens, UniProt Q99594). The following applies: FP assay; cited from earlier work.
T1 sequence (Q99594 219-435): as above
T1 sequence (P46937 61-100 partner limits assumed): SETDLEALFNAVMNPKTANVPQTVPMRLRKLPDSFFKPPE
For another data set, the target named is TEAD1-YBD (Homo sapiens, UniProt P28347). The data set is described as follows: gel-based ABPP in vitro palmitoylation assay, TEAD1. The data set is classed as biochemical. As to conditions: gel-based ABPP selectivity profiling. The gist of the method: as §1
TEAD1-YBD, sequence (P28347 209-426): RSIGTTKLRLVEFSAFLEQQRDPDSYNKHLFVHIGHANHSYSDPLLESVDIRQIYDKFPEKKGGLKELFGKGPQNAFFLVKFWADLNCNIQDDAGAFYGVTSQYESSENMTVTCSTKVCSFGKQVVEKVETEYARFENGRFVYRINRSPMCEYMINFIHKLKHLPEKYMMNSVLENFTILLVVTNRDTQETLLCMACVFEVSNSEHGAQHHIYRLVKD
The next data set deals with TEAD2 (Homo sapiens, UniProt Q15562). In words: gel-based ABPP in vitro palmitoylation assay, TEAD2. The data set is classed as biochemical. As to conditions: gel-based ABPP selectivity profiling. The gist of the method:
as §1

A further data set deals with TEAD4 (Homo sapiens, UniProt Q15561). The data set is described as follows: gel-based ABPP in vitro palmitoylation assay, TEAD4. Format: biochemical. The following applies: gel-based ABPP selectivity profiling. A digest of the protocol: as §1
TEAD4, sequence (Q15561 217-434): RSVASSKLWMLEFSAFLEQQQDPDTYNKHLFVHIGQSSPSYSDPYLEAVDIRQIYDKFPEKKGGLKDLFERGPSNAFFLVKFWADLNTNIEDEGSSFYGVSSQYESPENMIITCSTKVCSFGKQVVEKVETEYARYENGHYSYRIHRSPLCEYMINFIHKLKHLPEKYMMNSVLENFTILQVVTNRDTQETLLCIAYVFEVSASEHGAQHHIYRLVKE
Data set [3] deals with TEAD3 Y223 mutated to phenylalanine (Homo sapiens, UniProt Q99594, Y230F). The data set is described as follows: gel-based ABPP assay, TEAD3 Y223F mutant. The data set is classed as biochemical. The gist of the method:
as §1

The target in another data set is wild-type TEAD3-YBD (Homo sapiens, UniProt Q99594). The data set is described as follows: protein thermal shift assay. Format: binding. As to conditions: DSF. A digest of the protocol:
(§2)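 Differential scanning fluorimetry. 5 μmol/L purified wild-type or mutant protein with 5× SYPRO Orange, in 20 mmol/L HEPES pH 8.5, 100 mmol/L NaCl, 2.5% DMSO, with or without test compound. Ramped 25–95 °C on a real-time PCR instrument, ROX filter. Tm calculated from raw fluorescence data.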

For another data set, the target named is widetype TEAD1 (Homo sapiens, UniProt P28347). The data set is described as follows: protein thermal shift assay. The data set is classed as binding. As to conditions: DSF. The gist of the method: as §2
widetype TEAD1, sequence (P28347 209-426): as the sequence (P28347 209-426) above
The target in a further data set is TEAD3-YBD C371A mutant (Homo sapiens, UniProt Q99594, C368A). The data set is described as follows: protein thermal shift assay. Format: binding. As to conditions: DSF. The gist of the method:
as §2

The next data set concerns the target TEAD1 C359S (Homo sapiens, UniProt P28347, C359S). The data set is described as follows: protein thermal shift assay. The data set is classed as binding. The following applies: DSF. A digest of the protocol: as §2
The target in the next data set is GAL4-TEAD3 (Homo sapiens, UniProt Q99594). In words: GAL4-Luc reporter assay, GAL4-TEAD3. The data set is classed as cell-based. A digest of the protocol:
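HEK293T cells (DMEM, 10% FBS, 1% penicillin/streptomycin) co-transfected with a GAL4-Luc reporter (secreted luciferase, 9×GAL4 binding elements), a GAL4-DBD-fused TEAD1, TEAD2, TEAD3 or TEAD4 expression vector, and a YAP-expressing plasmid. Test compound at the specified concentration, 37 °C, 12 h; luciferase signal read on a plate reader. Mean of three technical replicates.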
Background: Reporter assays use an easily measured gene product as a stand-in for the process of interest.

The subject of data set [4] is 8xGTIIC-Luc TEADs reporter. The data set is described as follows: TEAD luciferase reporter assay. As to conditions: HEK293T cells, compared with DC-TEADin1072-N1. The data set is classed as cell-based. The gist of the method:
(§3)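 HEK293T seeded at 2 × 10^5/well. Transfected with 200 ng 8xGTIIC-Luc TEAD reporter or TOPFlash β-catenin reporter, plus 20 ng pGL4.75 Renilla as internal control. Cells then exposed to various concentrations of test compound or DMSO. Firefly and Renilla signals measured by dual-luciferase assay.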

Data set [5] deals with TOP Flash beta-catenin reporter system. The data set is described as follows: TOPFlash beta-catenin reporter assay. As to conditions: HEK293T cells. Format: cell-based. A digest of the protocol: as §3
Data set [6] has as its target T2, TEAD3 (Homo sapiens, UniProt Q99594). The data set is described as follows: cellular thermal shift assay. As to conditions: HEK293T cells, 50 μmol/L, 6 h. Format: cell-based. A digest of the protocol:
(§4)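 HEK293T transfected with N-terminal 3×FLAG-tagged TEAD1–4, then given 50 μmol/L test compound or DMSO, 37 °C, 6 h. Cells trypsinised, PBS-washed, resuspended in PBS with protease inhibitor. Aliquots heated 3 min at set temperatures, then 3 min at room temperature. Three freeze–thaw cycles (liquid nitrogen/RT water), spin 20,000×g, 30 min, 4 °C. Soluble fraction immunoblotted for FLAG, with GAPDH.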
Target sequence in this assay (Q99594 whole entry): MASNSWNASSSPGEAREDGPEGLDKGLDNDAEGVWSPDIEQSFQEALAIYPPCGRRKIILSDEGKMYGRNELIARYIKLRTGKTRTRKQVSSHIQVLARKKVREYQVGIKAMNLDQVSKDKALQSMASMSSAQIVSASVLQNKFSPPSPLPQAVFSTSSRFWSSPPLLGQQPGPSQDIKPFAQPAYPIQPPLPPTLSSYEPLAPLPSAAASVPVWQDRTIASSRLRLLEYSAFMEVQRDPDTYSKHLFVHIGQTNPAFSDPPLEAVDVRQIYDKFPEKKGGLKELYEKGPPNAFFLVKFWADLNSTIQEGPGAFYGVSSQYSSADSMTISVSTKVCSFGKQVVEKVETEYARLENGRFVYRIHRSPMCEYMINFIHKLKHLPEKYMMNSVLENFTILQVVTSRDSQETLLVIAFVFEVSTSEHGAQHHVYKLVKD

For the next data set, the system named is juvenile zebrafish. The data set is described as follows: proportional growth of juvenile zebrafish. The data set is classed as in vivo. The following applies: 2-month-old juveniles, 0.25 μmol/L in water, 14 days. The gist of the method:
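AB wild-type zebrafish, 2 months old, both sexes equally, 10 per dish in 30 mL sterilised facility water. Water held 0.25 μmol/L test compound (final) or matching DMSO dilution for 14 days, aerated, refreshed daily; fed twice daily. Fish imaged by stereomicroscope from day 0. Fin length taken from fin base to line joining lobe tips; body length from jaw tip to caudal fin base.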

Another data set has as its target TEAD1-YBD C359A mutant (Homo sapiens, UniProt P28347, C359A). The data set is described as follows: protein thermal shift assay. The data set is classed as binding. As to conditions: DSF.
The target of data set [7] is T1, TEAD‒YAP interaction. The data set is described as follows: fluorescence polarization assay with FITC-labeled YAP peptide. Format: binding. As to conditions: FP assay, FITC-YAP(61-100), TEAD3 protein. The gist of the method: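 Then 30 nmol/L FITC-YAP(61–100) added for 30 min at room temperature. Polarisation read at ex 480/em 520 nm. Unlabelled synthetic YAP peptide as positive control; triplicates.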
(Polarisation of emitted light reports the rotation of a fluorescent probe.)

The target in data set [8] is T3, TEAD1 (Homo sapiens, UniProt P28347). The data set is described as follows: cellular thermal shift assay. The data set is classed as cell-based. As to conditions: HEK293T cells, 50 μmol/L, 6 h. A digest of the protocol: as §4
Target sequence in this assay (P28347 whole entry, the tested form may be a part): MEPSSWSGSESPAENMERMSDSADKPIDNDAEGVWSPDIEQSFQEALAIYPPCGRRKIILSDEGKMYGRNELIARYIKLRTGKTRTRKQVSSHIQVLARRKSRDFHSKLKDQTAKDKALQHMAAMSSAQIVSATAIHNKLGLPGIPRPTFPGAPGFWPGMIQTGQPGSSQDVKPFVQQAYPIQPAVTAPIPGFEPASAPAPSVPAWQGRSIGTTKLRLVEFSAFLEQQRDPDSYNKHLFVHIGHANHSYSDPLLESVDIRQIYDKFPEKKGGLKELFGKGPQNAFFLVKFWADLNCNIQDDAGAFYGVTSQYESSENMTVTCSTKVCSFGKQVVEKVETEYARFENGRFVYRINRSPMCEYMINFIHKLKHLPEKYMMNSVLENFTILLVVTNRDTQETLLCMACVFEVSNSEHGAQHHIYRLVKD
The target of data set [9] is T3, TEAD1. The data set is described as follows: intact protein mass spectrometry, TEAD1. The data set is classed as binding. As to conditions: excessive compound, 24 h at 4 °C. The gist of the method: (§5)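 Intact-mass LC/MS. Protein diluted to 1 mg/mL in water with 0.1% formic acid; 2 μg injected. Separated on a PLRP-S column with a 15-min water/acetonitrile (0.1% formic acid) gradient at 0.300 mL/min. Analysed on an Orbitrap Fusion with HESI source (capillary 350 °C, 3.5 kV).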
Target sequence in this assay (P28347 209-426): as the sequence (P28347 209-426) above

The target in data set [10] is T2, TEAD3. In words: intact protein mass spectrometry, TEAD3. As to conditions: excessive compound, 24 h at 4 °C. The data set is classed as binding. The gist of the method: as §5
Target sequence in this assay (Q99594 219-435): as the sequence (Q99594 219-435) above

wild-type TEAD3-YBD, sequence (Q99594 219-435): as above
TEAD2, sequence (Q15562 217-447): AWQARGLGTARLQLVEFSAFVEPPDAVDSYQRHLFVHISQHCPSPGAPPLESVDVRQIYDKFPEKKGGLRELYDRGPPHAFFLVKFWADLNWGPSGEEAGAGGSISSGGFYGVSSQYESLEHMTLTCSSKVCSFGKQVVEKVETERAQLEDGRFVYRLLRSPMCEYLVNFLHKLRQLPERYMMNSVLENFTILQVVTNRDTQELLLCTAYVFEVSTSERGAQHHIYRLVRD
TEAD3-YBD C371A mutant, sequence (Q99594 219-435 C368A): as the sequence (Q99594 219-435) above, with C150A counted along it
GAL4-TEAD3, sequence (Q99594 2-435): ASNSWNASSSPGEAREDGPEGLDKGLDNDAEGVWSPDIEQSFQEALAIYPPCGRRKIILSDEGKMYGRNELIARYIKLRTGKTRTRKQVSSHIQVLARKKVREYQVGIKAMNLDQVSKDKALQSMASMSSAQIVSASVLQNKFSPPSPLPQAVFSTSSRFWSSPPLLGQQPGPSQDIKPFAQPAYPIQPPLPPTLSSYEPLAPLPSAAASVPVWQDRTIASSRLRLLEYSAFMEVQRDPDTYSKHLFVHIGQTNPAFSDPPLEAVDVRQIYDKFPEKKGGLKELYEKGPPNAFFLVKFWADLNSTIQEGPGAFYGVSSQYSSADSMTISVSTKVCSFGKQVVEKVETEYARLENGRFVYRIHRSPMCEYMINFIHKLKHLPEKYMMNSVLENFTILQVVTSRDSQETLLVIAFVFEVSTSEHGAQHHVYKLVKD
GAL4-TEAD3, sequence (P46937 whole entry partner, the tested form may be a part): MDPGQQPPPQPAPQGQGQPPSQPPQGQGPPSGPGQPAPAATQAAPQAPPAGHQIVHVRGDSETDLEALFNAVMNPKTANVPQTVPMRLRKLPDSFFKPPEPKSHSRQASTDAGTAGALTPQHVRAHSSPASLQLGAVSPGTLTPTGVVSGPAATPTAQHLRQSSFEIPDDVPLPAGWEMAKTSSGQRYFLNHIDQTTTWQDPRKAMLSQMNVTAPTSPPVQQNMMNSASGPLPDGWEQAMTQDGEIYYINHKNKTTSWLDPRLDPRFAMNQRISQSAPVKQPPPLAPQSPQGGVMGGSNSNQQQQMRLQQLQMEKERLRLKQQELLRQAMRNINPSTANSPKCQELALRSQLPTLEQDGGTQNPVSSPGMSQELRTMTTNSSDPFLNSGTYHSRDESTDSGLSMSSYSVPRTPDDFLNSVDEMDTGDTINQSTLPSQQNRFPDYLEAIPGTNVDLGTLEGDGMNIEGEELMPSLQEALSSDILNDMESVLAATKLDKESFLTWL
TEAD3 Y223 mutated to phenylalanine, sequence (Q99594 219-435 Y230F): as the sequence (Q99594 219-435) above, with Y12F counted along it
TEAD1 C359S, sequence (P28347 209-426 C359S): as the sequence (P28347 209-426) above, with C151S counted along it
TEAD1-YBD C359A mutant, sequence (P28347 209-426 C359A): as the sequence (P28347 209-426) above, with C151A counted along it

Take `C=CC(=O)N1CCN(CCCOCc2ccccc2)CC1` [DC-TEAD3in02, 1-(4-(3-(Benzyloxy)propyl)piperazin-1-yl)prop-2-en-1-one]: the “inhibition of TEAD3 palmitoylation” value in data set [1] was “potent inhibition”.

For the molecule `CCC(=O)N1CCC(CCOc2ccccc2)CC1` [DC-TEADin1072-N1, 1-(4-(2-Phenoxyethyl)piperidin-1-yl)propan-1-one], in data set [1], the “inhibition of TEAD3 palmitoylation” value is listed as “minimal inhibition”.

Regarding `O=C(O)c1ccccc1Nc1cccc(C(F)(F)F)c1` [flufenamic acid], the “effect on TEAD‒YAP interaction” value at TEAD‒YAP interaction [2] is on record as “minimal effect”.

For the molecule `C=CC(=O)N1CCCN(CCCOCc2ccccc2)C1` [DC-TEAD3in03, 1-(3-(3-(Benzyloxy)propyl)tetrahydropyrimidin-1(2H)-yl)prop-2-en-1-one], in data set [1] (TEAD3 versus other TEAD isoforms, ABPP assays), the “selectivity over other TEAD isoforms” value is 100 fold. Moreover, the “inhibition of TEAD3 palmitoylation” value in data set [1] was “potent inhibition”. At TEAD1-YBD, the “inhibition of TEAD1 palmitoylation” value is “selectively inhibited”. Also, on TEAD2, the “inhibition of TEAD2 palmitoylation” value is “sparing”. Besides, the “inhibition of TEAD4 palmitoylation” value against TEAD4 is “sparing”. In addition, the IC50 in [3] is about 18.5 µM. At wild-type TEAD3-YBD, the “effect on thermal stability of TEAD3 protein” value was “significantly improved”. Moreover, at widetype TEAD1, the “effect on thermal stability of wild-type TEAD1” value is “minimal effect”. Moreover, at TEAD3-YBD C371A mutant, the “effect on thermal stability of TEAD3 C371A mutant” value was “minimal effect”. In addition, the “effect on thermal stability of TEAD1 C359S mutant” value on TEAD1 C359S is “minimal effect”. The same molecule came in with an IC50 against GAL4-TEAD3 of 1.15 µM. In addition, the TEAD reporter activity result in data set [4] is “significant reduction”. In addition, the “effect on TOP Flash beta-catenin reporter” value in data set [5] is given as “minimal effect”. In addition, the “thermal stability / soluble fraction of TEAD3 in intact cells” value on TEAD3 [6] is given as “increased the soluble fraction; also recorded: significantly increases the content of TEAD3 soluble contents”. Besides, the “ectopic or tumorous growth” value in the data set with juvenile zebrafish is recorded as “no ectopic or tumorous growth”. In the data set with juvenile zebrafish (vs DMSO), the body growth rate entry is “did not observe a significant difference”, the body length result was “did not observe a significant difference” and the “growth rate of the caudal fin” value is recorded as “reduced the growth rate; also recorded: selective reduction”.

Turning to `C=CC(=O)N1CCC(O)(CCCOCc2ccccc2)CC1` [DC-TEAD3in01, 1-(4-(3-(Benzyloxy)propyl)-4-hydroxypiperidin-1-yl)prop-2-en-1-one], the “inhibition of TEAD3 palmitoylation” value in data set [1] was “potent inhibition”.

Turning to `C=CC(=O)N1CCC(CCOc2ccccc2)CC1` [DC-TEADin1072, 1-(4-(2-Phenoxyethyl)piperidin-1-yl)prop-2-en-1-one], the IC50 in data set [1] is 0.58 ± 0.12 µM. Further, the “inhibition of TEAD2 palmitoylation” value on TEAD2 is on record as “sparing”. In addition, at TEAD4, the “inhibition of TEAD4 palmitoylation” value was “sparing”. Besides, the “effect on thermal stability of TEAD3 C371A mutant” value on TEAD3-YBD C371A mutant was “significantly abolished the compound effect”. Moreover, at TEAD1-YBD C359A mutant, the “effect on thermal stability of TEAD1-YBD C359A mutant” value is listed as “significantly abolished the compound effect”. Further, on TEAD‒YAP interaction [7], the “effect on TEAD‒YAP interaction” value was “minimal effect”. On TEAD1 [8], the “thermal stability of TEAD1 in intact cells” value is on record as “increase the thermal stability”. Besides, at TEAD3 [6], the “thermal stability / soluble fraction of TEAD3 in intact cells” value was “increase the thermal stability”. For the same molecule, in the data set on juvenile zebrafish, the “ectopic or tumorous growth” value is reported as “No obvious ectopic or tumorous growth”. For the same molecule, in the data set on juvenile zebrafish (vs DMSO), the body growth rate result is reported as “decreased significantly; also recorded: reduction”, the body length result is given as “nearly significantly different”, the “growth rate of the caudal fin” value is given as “reduced; also recorded: reduction” and the “tail (caudal fin) length” value is reported as “no differences”. In addition, the “difference in mass of TEAD1 protein after incubation” value on TEAD1 [9] was “+259.5 Da”. At TEAD3 [10], the “difference in mass of TEAD3 protein after incubation” value is “+259.5 Da”.
